Experimental data from ChEMBL document CHEMBL3112490, “Ionic liquid mediated synthesis of mono- and bis-spirooxindole-hexahydropyrrolidines as cholinesterase inhibitors and their molecular docking studies” (Bioorg Med Chem, 2014).

Legend:
Acetylcholinesterase [1] = target: T1, Acetylcholinesterase (Homo sapiens, UniProt P22303); experiment: Inhibition of AChE (unknown origin) using acetylthiocholine iodide as substrate preincubated for 15 mins followed by substrate addition by Ellman's method
[2] = Selectivity ratio of IC50 for equine serum BChE to IC50 for AChE (unknown origin)
[3] = Selectivity index, ratio of IC50 for AChE (unknown origin) to IC50 for equine serum BChE
Cholinesterase [4] = target: T2, Cholinesterase (Equus caballus, UniProt P81908); experiment: Inhibition of equine serum BChE using S-butyrylthiocholine chloride as substrate preincubated for 15 mins followed by substrate addition by Ellman's method
Summary of the method: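 Modified Ellman assay with equine serum BChE in 0.1 M sodium phosphate, pH 8. Enzyme preincubated with sample (DMSO, 1% final) for 15 min at 25 °C. DTNB (10 mM stock) then added, followed by S-butyrylthiocholine chloride (14 mM stock). Triplicates, blank-corrected; % inhibition calculated relative to control.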

Cholinesterase [5] = target: T2, Cholinesterase; experiment: Mixed-type inhibition of equine serum BChE using S-butyrylthiocholine chloride as substrate by Dixon plot analysis
Summary of the method: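 Equine serum BChE run in the same Ellman kinetic format, pH 8, with a 15 min 25 °C preincubation. Inhibitor at 0, 0.90 and 1.81 µM; S-butyrylthiocholine chloride at 1, 2, 4 and 8 mM; read at 412 nm. Inhibition mode, Km and Vmax taken from Lineweaver–Burk plots; Ki from Dixon plot.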

Acetylcholinesterase [6] = target: T1, Acetylcholinesterase; experiment: Competitive inhibition of AChE (unknown origin) using acetylthiocholine iodide as substrate by Dixon plot analysis
Summary of the method: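 Ellman kinetics on AChE, added as a 0.09 units/mL solution, in pH 8 phosphate buffer with a 15 min 25 °C preincubation. Inhibitor at 0, 0.70 and 1.40 µM; acetylthiocholine iodide at 1, 2, 4 and 8 mM; DTNB detection at 412 nm. Mode, Km and Vmax from Lineweaver–Burk plots; Ki from Dixon plot.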

T1 sequence (P22303 whole entry): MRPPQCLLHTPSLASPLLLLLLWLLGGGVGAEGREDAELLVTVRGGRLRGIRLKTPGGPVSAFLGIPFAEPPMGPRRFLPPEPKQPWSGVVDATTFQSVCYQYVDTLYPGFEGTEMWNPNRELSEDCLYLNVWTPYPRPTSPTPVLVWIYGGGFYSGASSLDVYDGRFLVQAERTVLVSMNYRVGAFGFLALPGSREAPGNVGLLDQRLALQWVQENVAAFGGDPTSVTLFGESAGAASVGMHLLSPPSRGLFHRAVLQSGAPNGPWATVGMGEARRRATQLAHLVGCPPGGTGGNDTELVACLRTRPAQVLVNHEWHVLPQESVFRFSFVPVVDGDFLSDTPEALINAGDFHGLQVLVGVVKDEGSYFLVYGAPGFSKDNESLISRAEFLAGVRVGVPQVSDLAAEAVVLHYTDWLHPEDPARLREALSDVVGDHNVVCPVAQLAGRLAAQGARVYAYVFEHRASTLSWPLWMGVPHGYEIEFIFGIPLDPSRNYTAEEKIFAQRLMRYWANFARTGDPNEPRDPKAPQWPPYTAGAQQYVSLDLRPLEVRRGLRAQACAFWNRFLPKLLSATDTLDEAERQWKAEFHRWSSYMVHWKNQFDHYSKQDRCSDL
T2 sequence (P81908 whole entry): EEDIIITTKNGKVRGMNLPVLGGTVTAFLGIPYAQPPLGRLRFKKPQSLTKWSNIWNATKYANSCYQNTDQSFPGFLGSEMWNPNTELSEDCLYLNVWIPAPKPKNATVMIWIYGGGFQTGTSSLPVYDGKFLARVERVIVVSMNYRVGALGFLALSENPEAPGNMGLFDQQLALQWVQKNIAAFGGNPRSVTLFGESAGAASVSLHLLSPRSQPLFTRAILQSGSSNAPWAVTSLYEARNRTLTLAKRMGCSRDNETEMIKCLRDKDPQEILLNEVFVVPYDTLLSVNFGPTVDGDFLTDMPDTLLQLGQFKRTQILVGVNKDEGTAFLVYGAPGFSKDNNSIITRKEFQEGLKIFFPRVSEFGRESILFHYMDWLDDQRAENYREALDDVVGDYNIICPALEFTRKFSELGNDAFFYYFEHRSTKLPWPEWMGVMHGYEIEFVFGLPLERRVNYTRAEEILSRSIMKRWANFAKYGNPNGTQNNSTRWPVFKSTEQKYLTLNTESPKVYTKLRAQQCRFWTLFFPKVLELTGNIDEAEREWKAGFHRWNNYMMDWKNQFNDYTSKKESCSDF

| Structure (SMILES) | IC50 (Acetylcholinesterase [1]) | Ratio IC50 [2] | Ratio IC50 [3] | IC50 (Cholinesterase [4]) | Ki (Cholinesterase [5]) | Ki (Acetylcholinesterase [6]) |
| --- | --- | --- | --- | --- | --- | --- |
| C=CC(=O)N1C/C(=C\c2ccc(C)cc2)C(=O)[C@@]2(C1)[C@H](c1ccc(C)cc1)CN(C)[C@]21C(=O)Nc2ccccc21 (racemic) | 7.49 µM | 1.24 | 0.81 | 9.28 µM |  |  |
| C=CC(=O)N1C/C(=C\c2ccc(F)cc2)C(=O)[C@@]2(C1)[C@H](c1ccc(F)cc1)CN(C)[C@]21C(=O)Nc2ccccc21 (racemic) | 7.8 µM | 0.43 | 2.3 | 3.39 µM |  |  |
| C=CC(=O)N1C/C(=C\c2ccc(Cl)cc2Cl)C(=O)[C@@]2(C1)[C@H](c1ccc(Cl)cc1Cl)CN(C)[C@]21C(=O)Nc2ccccc21 (racemic) | 6.14 µM | 0.87 | 1.15 | 5.32 µM |  |  |
| C=CC(=O)N1C/C(=C\c2ccccc2OC)C(=O)[C@@]2(C1)[C@H](c1ccccc1OC)CN(C)[C@]21C(=O)Nc2ccccc21 (racemic) | 4.1 µM | 1.03 | 0.97 | 4.22 µM |  |  |
| C=CC(=O)N1C/C(=C\c2ccccc2)C(=O)[C@@]2(C1)[C@H](c1ccccc1)CN(C)[C@]21C(=O)Nc2ccccc21 (racemic) | 8.74 µM | 0.86 | 1.16 | 7.52 µM |  |  |
| C=CC(=O)N1C/C(=C\c2cccc3ccccc23)C(=O)[C@@]2(C1)[C@H](c1cccc3ccccc13)CN(C)[C@]21C(=O)Nc2ccccc21 (racemic) | 7.59 µM | 1.17 | 0.86 | 8.85 µM |  |  |
| CN1CC[C@@H](C(=O)N2C/C(=C\c3ccccc3F)C(=O)[C@@]3(C2)[C@H](c2ccccc2F)CN(C)[C@]32C(=O)Nc3ccccc32)[C@@]12C(=O)Nc1ccccc12 (racemic) | 6.18 µM | 1.2 | 0.83 | 7.44 µM |  |  |
| COc1ccccc1/C=C1\CN(C(=O)[C@@H]2CCN(C)[C@]23C(=O)Nc2ccccc23)C[C@]2(C1=O)[C@H](c1ccccc1OC)CN(C)[C@]21C(=O)Nc2ccccc21 (racemic) | 4.73 µM | 2.2 | 0.45 | 10.4 µM |  |  |
| CN1CC[C@@H](C(=O)N2C/C(=C\c3ccccc3Cl)C(=O)[C@@]3(C2)[C@H](c2ccccc2Cl)CN(C)[C@]32C(=O)Nc3ccccc32)[C@@]12C(=O)Nc1ccccc12 (racemic) | 5.19 µM | 1.81 | 0.55 | 9.38 µM |  |  |
| CN1CC[C@@H](C(=O)N2C/C(=C\c3ccc(Cl)cc3Cl)C(=O)[C@@]3(C2)[C@H](c2ccc(Cl)cc2Cl)CN(C)[C@]32C(=O)Nc3ccccc32)[C@@]12C(=O)Nc1ccccc12 (racemic) | 4.42 µM | 4.05 | 0.25 | 17.9 µM |  |  |
| C=CC(=O)N1C/C(=C\c2ccccc2F)C(=O)[C@@]2(C1)[C@H](c1ccccc1F)CN(C)[C@]21C(=O)Nc2ccccc21 (racemic) | 6.88 µM | 0.47 | 2.14 | 3.21 µM | 6.76 µM |  |
| Cc1ccccc1/C=C1\CN(C(=O)[C@@H]2CCN(C)[C@]23C(=O)Nc2ccccc23)C[C@]2(C1=O)[C@H](c1ccccc1C)CN(C)[C@]21C(=O)Nc2ccccc21 (racemic) | 9.43 µM | 1.33 | 0.75 | 12.5 µM |  |  |
| CN1CC[C@@H](C(=O)N2C/C(=C\c3ccc(F)cc3)C(=O)[C@@]3(C2)[C@H](c2ccc(F)cc2)CN(C)[C@]32C(=O)Nc3ccccc32)[C@@]12C(=O)Nc1ccccc12 (racemic) | 2.35 µM | 3.33 | 0.3 | 7.82 µM |  | 2.01 µM |
| C=CC(=O)N1C/C(=C\c2ccc(Cl)cc2)C(=O)[C@@]2(C1)[C@H](c1ccc(Cl)cc1)CN(C)[C@]21C(=O)Nc2ccccc21 (racemic) | 8.4 µM | 0.81 | 1.24 | 6.77 µM |  |  |
| CN1CC[C@@H](C(=O)N2C/C(=C\c3cccc([N+](=O)[O-])c3)C(=O)[C@@]3(C2)[C@H](c2cccc([N+](=O)[O-])c2)CN(C)[C@]32C(=O)Nc3ccccc32)[C@@]12C(=O)Nc1ccccc12 (racemic) | 2.47 µM | 5 | 0.2 | 12.3 µM |  |  |
| C=CC(=O)N1C/C(=C\c2ccccc2Cl)C(=O)[C@@]2(C1)[C@H](c1ccccc1Cl)CN(C)[C@]21C(=O)Nc2ccccc21 (racemic) | 5.12 µM | 0.82 | 1.22 | 4.2 µM |  |  |
| CN1CC[C@@H](C(=O)N2C/C(=C\c3ccccc3)C(=O)[C@@]3(C2)[C@H](c2ccccc2)CN(C)[C@]32C(=O)Nc3ccccc32)[C@@]12C(=O)Nc1ccccc12 (racemic) | 2.63 µM | 3.55 | 0.28 | 9.34 µM |  |  |
| C=CC(=O)N1C/C(=C\c2ccccc2C)C(=O)[C@@]2(C1)[C@H](c1ccccc1C)CN(C)[C@]21C(=O)Nc2ccccc21 (racemic) | 3.97 µM | 0.97 | 1.03 | 3.86 µM |  |  |
| Cc1ccc(/C=C2\CN(C(=O)[C@@H]3CCN(C)[C@]34C(=O)Nc3ccccc34)C[C@]3(C2=O)[C@H](c2ccc(C)cc2)CN(C)[C@]32C(=O)Nc3ccccc32)cc1 (racemic) | 7.67 µM | 1.47 | 0.68 | 11.3 µM |  |  |
| CN1CC[C@@H](C(=O)N2C/C(=C\c3ccc(Cl)cc3)C(=O)[C@@]3(C2)[C@H](c2ccc(Cl)cc2)CN(C)[C@]32C(=O)Nc3ccccc32)[C@@]12C(=O)Nc1ccccc12 (racemic) | 6.14 µM | 1.54 | 0.65 | 9.44 µM |  |  |
| CN1CC[C@@H](C(=O)N2C/C(=C\c3cccc4ccccc34)C(=O)[C@@]3(C2)[C@H](c2cccc4ccccc24)CN(C)[C@]32C(=O)Nc3ccccc32)[C@@]12C(=O)Nc1ccccc12 (racemic) | 4.93 µM | 3.88 | 0.26 | 19.1 µM |  |  |
| C=CC(=O)N1C/C(=C\c2cccc([N+](=O)[O-])c2)C(=O)[C@@]2(C1)[C@H](c1cccc([N+](=O)[O-])c1)CN(C)[C@]21C(=O)Nc2ccccc21 (racemic) | 5.34 µM | 1.45 | 0.69 | 7.74 µM |  |  |
